ChEMBL document CHEMBL1130061, “Discovery and biological activity of orally active peptidyl trifluoromethyl ketone inhibitors of human neutrophil elastase” (J Med Chem, 1997)

How the values were obtained:
Cricetinae gen. sp. [1] = experiment: Inhibition at the oral dose of 10 mg/kg 30 min prior to […] dose of 50 microg of HNE in hamster; format: functional, Cricetulus griseus
Method in brief: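 Anesthetized hamsters received HNE (50 µg/hamster) intratracheally, with the compound given orally as a solution in 10% PEG/PBS 30 min beforehand. Lung hemorrhage was quantified 4 h later by spectrophotometric hemoglobin measurement in lung lavage. Percent inhibition is relative to HNE and saline controls: 100% equals saline, 0% equals HNE.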

Mesocricetus auratus [2] = organism: Mesocricetus auratus; experiment: Reduction in wet lung weight relative to the body weight in hamsters
Neutrophil elastase = target: T1, Neutrophil elastase (Homo sapiens, UniProt P08246); experiment: Inhibitory activity against Human Neutrophil Elastase by HNE-catalyzed hydrolysis of MeO-Suc-Ala-Ala-Pro-Val-pNa
T1 sequence (P08246 whole entry): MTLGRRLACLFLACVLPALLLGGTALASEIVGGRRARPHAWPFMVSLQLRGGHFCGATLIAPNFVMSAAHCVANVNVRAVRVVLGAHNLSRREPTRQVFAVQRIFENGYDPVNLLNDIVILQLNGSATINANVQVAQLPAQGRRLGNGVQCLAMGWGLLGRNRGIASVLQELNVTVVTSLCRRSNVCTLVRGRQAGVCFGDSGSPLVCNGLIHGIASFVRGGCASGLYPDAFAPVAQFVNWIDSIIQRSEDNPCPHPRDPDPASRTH

Mesocricetus auratus [3] = experiment: Oral administration at a dose of 37.5 mg/kg 30 min prior to HNE and reduction in the number of white blood cells was reported
Cricetinae gen. sp. [4] = experiment: Inhibition at the oral dose of 25 mg/kg 30 min prior to […] dose of 10 microg of HNE in hamster; format: functional, Cricetulus griseus
Mesocricetus auratus [5] = experiment: Oral administration at a dose of 37.5 mg/kg 30 min prior to HNE (100 mg/hamster) and reduction in the number of white blood cells was reported

Structure (SMILES) | inhibition in vivo at 10 mg/kg (Cricetinae gen. sp. [1]) | Lw/Bw (Mesocricetus auratus [2]) | Ki (Neutrophil elastase) | Reduction (Mesocricetus auratus [3]) | inhibition in vivo at 25 mg/kg (Cricetinae gen. sp. [4]) | Reduction (Mesocricetus auratus [5])
CC(C)[C@H](NC(=O)Oc1ccccc1)C(=O)N1CCC[C@H]1C(=O)N[C@H](C(=O)C(F)(F)F)C(C)C | 91% | 62 | 1.3 nM | 77% |  | 
CC(C)[C@H](NC(=O)N1CCOCC1)C(=O)N1CCC[C@H]1C(=O)N[C@H](C(=O)C(F)(F)C(F)(F)F)C(C)C |  |  | 170 nM |  | 69% | 
CC(C)[C@H](NC(=O)c1ccc(C(=O)N2CCOCC2)cc1)C(=O)N1CCC[C@H]1C(=O)N[C@H](C(=O)C(F)(F)C(F)(F)F)C(C)C |  |  | 25 nM |  | 74% | 
COc1ccc(C(=O)N[C@H](C(=O)N2CCC[C@H]2C(=O)N[C@H](C(=O)C(F)(F)F)C(C)C)C(C)C)cc1 | 84% | 77 |  | 91% |  | 
CC(C)[C@H](NC(=O)c1ccc(O)c(O)c1)C(=O)N1CCC[C@H]1C(=O)N[C@H](C(=O)C(F)(F)F)C(C)C |  | -73 | 16 nM |  |  | -41%
CC(C)C(NC(=O)C1CCCN1C(=O)[C@@H](NS(=O)(=O)c1ccc([N+](=O)[O-])cc1)C(C)C)C(=O)C(F)(F)F (stereo partly drawn) |  | -36 | 5.2 nM |  |  | -118%
CC(C)C(NC(=O)C1CCCN1C(=O)[C@H](C(C)C)N(CCCc1ccccc1)CCCc1ccccc1)C(=O)C(F)(F)F.Cl (stereo partly drawn) |  | -23 | 1.7 nM |  |  | -39%
CCOC(=O)c1ccc(/C=C/C(=O)N[C@H](C(=O)N2CCCC2C(=O)NC(C(=O)C(F)(F)F)C(C)C)C(C)C)cc1 (stereo partly drawn) |  | -122 | 0.43 nM |  |  | -48%
